Measurements taken from ChEMBL document CHEMBL1129494, “Structure-based design of lipophilic quinazoline inhibitors of thymidylate synthase” (J Med Chem, 1996).

Legend:
CCRF-CEM [1] = test: Inhibitory activity of compound against growth of human leukemias (CCRF-CEM) in tissue culture; format: functional
Summary of the method: (§1)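 MTT colorimetric growth assay (modified Mosmann) in CCRF-CEM human leukemia cells seeded at 10 000 cells/well in RPMI-1640 with 5% fetal calf serum and 0.5% DMSO. Nine 2-fold serial dilutions of compound, 5 day incubation, then 4 h MTT and formazan dissolved in DMSO for spectrophotometric reading. IC50 taken from semilog plots of the mean of four growth assessments per dilution relative to control cultures.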

[2] = biological target: Thymidylate synthase (Homo sapiens) (UniProt P04818)
Thymidylate synthase (Homo sapiens), sequence (P04818 2-313 limits assumed): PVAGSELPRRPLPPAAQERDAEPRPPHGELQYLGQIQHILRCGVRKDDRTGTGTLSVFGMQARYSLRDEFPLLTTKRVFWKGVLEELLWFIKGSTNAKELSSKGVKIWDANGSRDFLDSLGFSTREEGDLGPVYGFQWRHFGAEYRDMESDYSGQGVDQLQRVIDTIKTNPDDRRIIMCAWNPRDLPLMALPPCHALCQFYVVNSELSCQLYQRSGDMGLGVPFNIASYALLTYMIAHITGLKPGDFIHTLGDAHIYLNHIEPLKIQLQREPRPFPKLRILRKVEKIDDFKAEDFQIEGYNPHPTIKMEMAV

GC3/MTK- [3] = test: Inhibition of GC3/M TK- (human adenocarcinoma) cell growth in vitro.; format: functional, cell-based
Summary of the method: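 Thymidine kinase-deficient human adenocarcinoma GC3/M TK- cells seeded at 10 000 cells/well in RPMI-1640 with 10% fetal calf serum and 0.5% DMSO. Compound given as nine 2-fold serial dilutions over a 5 day incubation, then 4 h MTT and spectrophotometric formazan read after DMSO dissolution. IC50 from semilog plots of the mean of four growth assessments relative to control cultures.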

L1210 [4] = test: Inhibition of murine L1210 cell line tissue culture growth; format: functional, cell-based; settings: Mus musculus
Summary of the method: (§2)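 Murine L1210 leukemia cells seeded at 1000 cells/well in RPMI-1640 containing 5% fetal calf serum and 0.5% DMSO, exposed to nine 2-fold serial dilutions for 3 days. Growth was read by MTT (4 h), with formazan dissolved in DMSO and measured spectrophotometrically. IC50 comes from semilog concentration plots of the mean of four assessments per dilution versus control growth.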

[5] = biological target: Thymidylate synthase (Homo sapiens) (UniProt P04818); remark: listed apart in the source
CCRF-CEM [6] = test: (§3) Inhibition of CCRF-CEM (human leukemia) cell growth in vitro.; format: functional, cell-based; summary of the method: as §1
GC3/MTK- [7] = test: (§4) Inhibitory activity of compound against growth of thymidine kinase-deficient human adenocarcinoma cell line (GC3/M TK-) in tissue culture; format: functional; set-up: concentration or dose not given beside the values
Summary of the method: (§5)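 MTT colorimetric growth assay in the thymidine kinase-deficient human adenocarcinoma line. Seeded at 10 000 cells/well in RPMI-1640 with 10% fetal calf serum and 0.5% DMSO. Nine 2-fold serial dilutions of compound, 5 day incubation, then 4 h MTT. Formazan dissolved in DMSO and read spectrophotometrically. IC50 taken from semilog plots of the mean of four growth assessments per dilution, relative to control cultures.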

[8] = biological target: Thymidylate synthase (Escherichia coli) (UniProt C3SWJ7)
Thymidylate synthase (Escherichia coli), sequence (C3SWJ7 1-264): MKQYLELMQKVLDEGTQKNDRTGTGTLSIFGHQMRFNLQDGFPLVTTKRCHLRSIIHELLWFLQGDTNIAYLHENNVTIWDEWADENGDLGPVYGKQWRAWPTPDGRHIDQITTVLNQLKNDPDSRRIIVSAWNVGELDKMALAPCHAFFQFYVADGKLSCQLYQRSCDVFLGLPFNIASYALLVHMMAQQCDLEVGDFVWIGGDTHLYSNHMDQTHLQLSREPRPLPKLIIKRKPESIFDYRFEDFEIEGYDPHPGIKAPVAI

L1210 [9] = test: (§6) Inhibition of L1210 (murine leukemia) cell growth in vitro.; format: functional, Mus musculus; set-up: concentration or dose not given beside the values; summary of the method: as §2
[10] = biological target: Thymidylate synthase (Escherichia coli) (UniProt C3SWJ7); remark: listed apart in the source
CCRF-CEM [11] = test: Inhibitory activity of compound against growth of human leukemias (CCRF-CEM) cell line in tissue culture; format: functional
Summary of the method: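 CCRF-CEM human leukemia cells seeded at 10 000 cells/well in RPMI-1640 with 5% fetal calf serum and 0.5% DMSO. Exposed to nine 2-fold serial dilutions for 5 days, followed by 4 h with MTT. Formazan dissolved in DMSO and measured spectrophotometrically. IC50 read from semilog plots of the mean of four growth assessments per dilution versus control growth.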

L1210 [12] = test: as §6; format: functional, Mus musculus; summary of the method: as §2
GC3/MTK- [13] = test: as §4; format: functional; summary of the method: as §5
CCRF-CEM [14] = test: Activity for growth inhibition in tissue culture of human leukemias( CCRF-CEM); format: functional, cell-based; summary of the method: as §1
CCRF-CEM [15] = test: as §3; format: functional; set-up: concentration or dose not given beside the values; summary of the method: as §1

| SMILES | Inhibition (CCRF-CEM [1]) [%] | Kis [2] [µM] | IC50 (GC3/MTK- [3]) [µM] | IC50 (L1210 [4]) [µM] | Kii [5] [µM] | IC50 (CCRF-CEM [6]) [µM] | Inhibition (GC3/MTK- [7]) [%] | Kii [8] [µM] | Inhibition (L1210 [9]) [%] | Kis [10] [µM] | Inhibition (CCRF-CEM [11]) [%] | Inhibition (L1210 [12]) [%] | Inhibition (GC3/MTK- [13]) [%] | IC50 (CCRF-CEM [14]) [µM] | Inhibition (CCRF-CEM [15]) [%] |
| --- | --- | --- | --- | --- | --- | --- | --- | --- | --- | --- | --- | --- | --- | --- | --- |
| C#CCN(Cc1ccc2nc(C)nc(O)c2c1)c1ccc(S(=O)(=O)N2CCN(C)CC2)cc1 | 24 | 0.083 | > 10 | > 10 | 0.19 | > 10 | 17 | 0.28 | 27 | 0.13 | – | – | – | – | – |
| C#CCN(Cc1ccc2nc(C)nc(O)c2c1)c1cccc(C(F)(F)F)c1 | – | – | > 4.3 | > 2.2 | – | > 4.3 | – | – | – | – | 41 | 35 | 25 | – | – |
| C#CCN(Cc1ccc2nc(C)nc(O)c2c1)c1ccc(Cl)cc1 | – | 0.36 | – | > 4 | 0.77 | – | – | 3.7 | 25 | 0.85 | – | – | – | > 4 | 20 |
